ChEMBL document CHEMBL2346587, “Design, synthesis, and evaluation of a water-soluble antofine analogue with high antiproliferative and antitumor activity” (Bioorg Med Chem, 2013)
Activity calls are given as the source filed them. No cut-off for these calls is given here.

Assays:
A549 [1] = assay: Inhibition of AKT/c-myc signaling in human A549 cells assessed as reduction in CDK4 protein expression at 50 to 400 nM after 24 hrs by Western blot analysis; type: cell-based
Outline: (§1)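 A549 cells plated at 3 × 10^5 per 60 mm dish, grown 24 h, then exposed to a concentration series for 24 h. Lysed in boiling SDS sample buffer with NaF and orthovanadate; protein by BCA; 25–50 µg run on 8–15% SDS-PAGE, transferred to PVDF, blocked in 5% milk/PBST, primary antibodies overnight at 4 °C, secondary 1–2 h, ECL detection.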

A549 [2] = assay: Antitumor activity against paclitaxel-resistant human A549 cells xenografted in athymic nu/nu BALB/c mouse assessed as inhibition of Ki-67 expression at 5 to 10 mg/kg, ip administered 35 days post-implantation 3 times a week by immunohistochemistry; type: functional, organism-based
Outline: (§2)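 Female athymic BALB/c nu/nu mice, six weeks old; 2 × 10^6 A549 or A549-Pa cells in 0.1 mL RPMI injected s.c. into right flank on day 0. Dosing began at 95–100 mm3 tumour volume: drug in 1% cremophore in PBS given i.p. three times weekly; controls got vehicle; five mice/group. Tumour volume tracked every 3–5 days; tumours excised and weighed at end; sections immunostained for Ki-67.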

A549 [3] = assay: Antitumor activity against human A549 cells xenografted in athymic nu/nu BALB/c mouse assessed as inhibition of tumor growth at 10 mg/kg, ip administered 35 days post-implantation 3 times a week relative to control; type: functional; conditions: 840 h, route intraperitoneal, read-out: TGI; outline: as §2
SNU-638 = assay: Cytotoxicity against human SNU638 cells after 72 hrs by SRB assay; type: functional, cell-based; conditions: SNU-638, 72 h
Outline: (§3)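 SRB growth assay: 5 × 10^3 cells/well exposed to a concentration series for 72 h; fixed in 10% TCA 30 min at 4 °C, stained with 0.4% SRB in 1% acetic acid 30 min, dye dissolved in 10 mM Tris pH 10.0, absorbance at 515 nm. Viability relative to vehicle control; IC50 by non-linear regression; at least three experiments. A549-Pa is a paclitaxel-resistant A549 subline.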

A549 [4] = assay: Cell cycle arrest in human A549 cells assessed as accumulation at S phase at 400 nM after 24 hrs by flow cytometry (reference value: 13.38 %); type: functional
A549 [5] = assay: Inhibition of AKT/mTOR signaling in human A549 cells assessed as inhibition of 4E-BP1 phosphorylation at 50 to 400 nM after 24 hrs by Western blot analysis; type: cell-based; outline: as §1
A549 [6] = assay: Cell cycle arrest in human A549 cells assessed as accumulation at sub-G1 phase at 400 nM after 24 hrs by flow cytometry (reference value: 1.40 %); type: functional
A549 [7] = assay: Inhibition of AKT/mTOR signaling in human A549 cells assessed as inhibition of eIF4E phosphorylation at 50 to 400 nM after 24 hrs by Western blot analysis; type: cell-based; outline: as §1
A549 [8] = assay: Antitumor activity against paclitaxel-resistant human A549 cells xenografted in ip dosed athymic nu/nu BALB/c mouse assessed as inhibition of P-gp expression administered 35 days post-implantation 3 times a week by immunohistochemistry; type: functional, organism-based
Outline: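 A549-Pa (paclitaxel-resistant) xenografts in female athymic BALB/c nu/nu mice, grown s.c. in right flank and treated i.p. three times weekly in 1% cremophore/PBS once tumours reached 95–100 mm3. Excised tumour sections incubated overnight at 4 °C with P-glycoprotein antibody, detected by HRP-polymer system, hematoxylin counterstain, viewed by microscopy.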

SK-HEP1 = assay: Cytotoxicity against human SKHEP1 cells after 72 hrs by SRB assay; type: functional, cell-based; conditions: SK-HEP1, 72 h; outline: as §3
A549 [9] = assay: Cytotoxicity against human paclitaxel-resistant A549 cells after 72 hrs by SRB assay; type: functional, cell-based; conditions: A549, 72 h; outline: as §3
A549 [10] = assay: Cell cycle arrest in human A549 cells assessed as accumulation at sub-G1 phase at 50 nM after 24 hrs by flow cytometry (reference value: 1.40 %); type: functional
A549 [11] = assay: Inhibition of AKT-mediated mTOR phosphorylation at Ser2448 residue in human A549 cells at 50 to 400 nM after 24 hrs by Western blot analysis; type: cell-based; outline: as §1
A549 [12] = assay: Inhibition of AKT/c-myc signaling in human A549 cells assessed as reduction in cyclin E protein expression at 50 to 400 nM after 24 hrs by Western blot analysis; type: cell-based; outline: as §1
A549 [13] = assay: Cell cycle arrest in human A549 cells assessed as accumulation at sub-G1 phase at 100 nM after 24 hrs by flow cytometry (reference value: 1.40 %); type: functional
A549 [14] = assay: Antitumor activity against paclitaxel-resistant human A549 cells xenografted in athymic nu/nu BALB/c mouse assessed as inhibition of tumor growth at 5 mg/kg, ip administered 35 days post-implantation 3 times a week relative to control; type: functional; conditions: 840 h, route intraperitoneal, read-out: TGI; outline: as §2
A549 [15] = assay: Cell cycle arrest in human A549 cells assessed as accumulation at G0/G1 phase at 400 nM after 24 hrs by flow cytometry (reference value: 62.38 %); type: functional
A549 [16] = assay: Cell cycle arrest in human A549 cells assessed as accumulation at S phase at 50 nM after 24 hrs by flow cytometry (reference value: 13.38 %); type: functional
Mus musculus = assay: Toxicity in paclitaxel-resistant human A549 cells xenografted athymic nu/nu BALB/c mouse assessed as body weight change at 5 to 10 mg/kg, ip administered 3 times a week; type: organism-based; design: dose 5-10 mg/kg, route intraperitoneal; conditions: in vivo
Outline: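 Six-week-old female BALB/c nu/nu mice received 2 × 10^6 A549-Pa cells in 0.1 mL RPMI subcutaneously in the right flank. Dosing began at 95–100 mm3 tumor volume, with five mice per group randomized. Compound in 1% cremophore/PBS was given intraperitoneally three times weekly; controls received equal vehicle volume. Body weight and overt toxicity were monitored.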

A549 [17] = assay: Cell cycle arrest in human A549 cells assessed as accumulation at G0/G1 phase at 50 nM after 24 hrs by flow cytometry (reference value: 62.38 %); type: functional
[18] = molecular target: T1, ATP-dependent translocase ABCB1 (Homo sapiens, UniProt P08183); assay: Inhibition of P-gp activity in human paclitaxel-resistant A549 cells assessed as rhodamine 123 accumulation at 50 nM after 72 hrs by FACS analysis (reference value: 14.4 %); type: cell-based; design: scale not given: the % may be the effect or the level left; conditions: a549, 72 h, 0.05 µM
T1 sequence (P08183 whole entry): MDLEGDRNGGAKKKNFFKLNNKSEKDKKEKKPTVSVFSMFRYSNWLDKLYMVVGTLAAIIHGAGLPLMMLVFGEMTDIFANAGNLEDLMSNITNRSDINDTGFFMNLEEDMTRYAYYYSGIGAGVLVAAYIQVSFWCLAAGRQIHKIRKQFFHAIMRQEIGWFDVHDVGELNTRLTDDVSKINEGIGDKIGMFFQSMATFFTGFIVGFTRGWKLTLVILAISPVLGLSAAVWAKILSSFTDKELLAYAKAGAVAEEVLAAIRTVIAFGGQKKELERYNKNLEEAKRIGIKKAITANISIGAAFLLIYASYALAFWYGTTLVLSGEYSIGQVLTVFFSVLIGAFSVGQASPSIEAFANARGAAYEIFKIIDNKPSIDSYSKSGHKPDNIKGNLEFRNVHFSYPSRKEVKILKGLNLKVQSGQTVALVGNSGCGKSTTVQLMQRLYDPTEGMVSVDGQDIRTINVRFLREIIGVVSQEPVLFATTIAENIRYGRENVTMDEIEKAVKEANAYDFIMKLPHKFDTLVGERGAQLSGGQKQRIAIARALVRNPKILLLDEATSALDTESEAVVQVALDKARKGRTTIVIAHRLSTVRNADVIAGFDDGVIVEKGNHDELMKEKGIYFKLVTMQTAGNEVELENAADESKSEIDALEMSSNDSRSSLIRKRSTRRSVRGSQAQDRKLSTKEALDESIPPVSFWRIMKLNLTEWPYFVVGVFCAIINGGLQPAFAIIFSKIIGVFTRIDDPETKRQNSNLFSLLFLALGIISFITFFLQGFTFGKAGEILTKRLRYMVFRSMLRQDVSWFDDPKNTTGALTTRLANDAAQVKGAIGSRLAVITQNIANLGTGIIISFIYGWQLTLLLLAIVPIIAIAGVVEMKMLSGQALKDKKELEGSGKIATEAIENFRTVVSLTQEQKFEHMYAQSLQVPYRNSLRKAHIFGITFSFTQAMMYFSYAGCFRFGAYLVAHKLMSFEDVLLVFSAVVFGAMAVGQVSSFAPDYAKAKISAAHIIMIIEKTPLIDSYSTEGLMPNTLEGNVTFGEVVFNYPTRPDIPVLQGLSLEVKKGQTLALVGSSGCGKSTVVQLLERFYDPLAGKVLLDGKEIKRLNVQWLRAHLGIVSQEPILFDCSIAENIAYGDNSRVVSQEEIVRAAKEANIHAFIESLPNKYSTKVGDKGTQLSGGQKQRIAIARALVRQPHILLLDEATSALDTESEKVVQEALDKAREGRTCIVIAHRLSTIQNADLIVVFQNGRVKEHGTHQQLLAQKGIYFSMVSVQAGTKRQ

[19] = molecular target: T1, ATP-dependent translocase ABCB1; assay: Inhibition of P-gp activity in human paclitaxel-resistant A549 cells potentiation of 5 uM gefitinib-induced cytotoxicity at 0.1 uM by SRB assay; type: cell-based; conditions: a549, 0.1 µM
Outline: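 A549-Pa cells plated at 5 × 10^4 cells/well and co-treated for 48 h with the compound (0–200 nM) plus paclitaxel or gefitinib; growth inhibition by SRB assay. Combination index computed at the 50% inhibition level as CI = D1/(Dx)1 + D2/(Dx)2, comparing combined versus single-agent concentrations.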

A549 [20] = assay: Antitumor activity against human A549 cells xenografted in athymic nu/nu BALB/c mouse assessed as inhibition of Ki-67 expression at 5 to 10 mg/kg, ip administered 35 days post-implantation 3 times a week by immunohistochemistry; type: functional, organism-based; outline: as §2
A549 [21] = assay: Cell cycle arrest in human A549 cells assessed as accumulation at G2/M phase at 200 nM after 24 hrs by flow cytometry (reference value: 22.84 %); type: functional

With `COc1ccc2c3c(c4cc(OC)c(OC)cc4c2c1)C[C@@]1(CO)CCCN1C3` the inhibition (A549 [1]) was “Active”, the inhibition (A549 [2]) was “Active” and the inhibition in vivo at 10 mg/kg (A549 [3]) was 60.7%. For the same molecule, the IC50 (SNU-638) was 80 nM, the Activity (A549 [4]) was 11.37% and the inhibition (A549 [5]) was “Active”. For the same molecule, the Activity (A549 [6]) was 1.21%, the inhibition (A549 [7]) was “Active” and the inhibition (A549 [8]) was “Dose-dependent effect”. The IC50 (SK-HEP1) was 60 nM, the IC50 (A549 [9]) was 200 nM and the Activity (A549 [10]) was 1.13%. For the same molecule, the inhibition (A549 [11]) was “Active”, the inhibition (A549 [12]) was “Active” and the Activity (A549 [13]) was 2.31%. For the same molecule, the inhibition in vivo at 5 mg/kg (A549 [14]) was 38.4%, the Activity (A549 [15]) was 67.01% and the Activity (A549 [16]) was 12.08%. For the same molecule, the Activity (Mus musculus) was “Non-toxic”, the Activity (A549 [17]) was 66.07% and the Activity [18] was 28.7%. For the same molecule, the “fractional inhibitory concentration index (FICI)” value [19] was 0.523, the inhibition (A549 [20]) was “Active” and the Activity (A549 [21]) was 18.33%.
